Source: ChEMBL document CHEMBL4350958, “Rational Design of Short Peptide Variants by Using Kunitzin-RE, an Amphibian-Derived Bioactivity Peptide, for Acquired Potent Broad-Spectrum Antimicrobial and Improved Therapeutic Potential of Commensalism Coinfection of Pathogens” (J Med Chem, 2019)
≈ marks a conversion by molar mass, not a printed value. Calls of active or inactive are those of the source. The calls are words filed in the database; no cut-off is given here.

Columns and labels:
Candida albicans [1] = assay: (§1) Antifungal activity against Candida albicans cgmcc2.2086 infected in C57BL/6 mouse model of keratitis assessed as reduction in fungal hyphae extention into corneal stroma at 1 mg/ml administered as topical eye drop every 5 mins for first 4 hrs and every 30 mins for next 7 hrs measured post-last dose by periodic acid schiff staining-based histological analysis; type: functional, organism-based
Candida parapsilosis [2] = assay: Fungicidal activity against Candida parapsilosis cgmcc2.3989 incubated for 48 hrs followed by replating on YM agar plate and measured after 48 hrs; type: functional
How it was run: (§2)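 Yeast diluted in MOPS-buffered RPMI 1640 to (0.5–1) × 10^3 CFU/mL (CLSI M27-A2, modified) and mixed 1:1 with peptide serially diluted in 0.2% BSA. After 48 h at 28 °C, 50 μL per well was plated on YM agar and incubated 48 h at 28 °C. MFC taken as the lowest concentration killing ≥99.9% of cells. Three or more independent experiments, triplicate wells.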

Candida tropicalis [3] = assay: Fungicidal activity against Candida tropicalis cgmcc2.1975 incubated for 48 hrs followed by replating on YM agar plate and measured after 48 hrs; type: functional; how it was run: as §2
Candida tropicalis [4] = assay: Antifungal activity against Candida tropicalis cgmcc2.1975 measured after 48 hrs by broth microdilution method; type: functional; conditions: cgmcc2.1975, 48 h
How it was run: (§3)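 Modified CLSI M27-A2 microdilution. Yeast colonies were diluted in MOPS-buffered RPMI 1640 to a final (0.5–1) × 10^3 CFU mL−1 and mixed with an equal volume of peptide serially diluted in 0.2% BSA. After 48 h at 28 °C, MIC was read at A492 as the lowest concentration inhibiting 95% of growth. At least three independent experiments, each with three technical replicates.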

Candida albicans [5] = assay: Antifungal activity against Candida albicans cgmcc2.2086 measured after 48 hrs by broth microdilution method; type: functional; conditions: cgmcc2.2086, 48 h; how it was run: as §3
Candida albicans [6] = assay: (§4) Antifungal activity against Candida albicans cgmcc2.2086 infected in C57BL/6 mouse model of keratitis assessed as appearance of transparent irises at 1 mg/ml administered as topical eye drop every 5 mins for first 4 hrs and every 30 mins for next 7 hrs measured post-last dose; type: functional, organism-based
Candida albicans [7] = assay: Fungicidal activity against Candida albicans cgmcc2.2086 incubated for 48 hrs followed by replating on YM agar plate and measured after 48 hrs; type: functional; how it was run: as §2
Candida albicans [8] = assay: as §1, with “infiltration” for “extention”; type: functional, organism-based
Candida albicans [9] = assay: Antifungal activity against Candida albicans cgmcc2.2086 infected in C57BL/6 mouse model of keratitis assessed as appearance of transparent corneas at 1 mg/ml administered as topical eye drop every 5 mins for first 4 hrs and every 30 mins for next 7 hrs measured post-last dose; type: functional, organism-based
Candida albicans [10] = assay: as §4, with “reduction in fungal colonies in eyeballs” for “appearance of transparent irises”, “dose by agar plate method relative to control” for “dose”; type: functional; design: scale not given: the % may be the effect or the level left
Candida albicans [11] = assay: Antifungal activity against Candida albicans cgmcc2.2086 infected in C57BL/6 mouse model of keratitis assessed as reduction in clinical score at 1 mg/ml administered as topical eye drop every 5 mins for first 4 hrs and every 30 mins for next 7 hrs measured post-last dose; type: functional, organism-based
Candida parapsilosis [12] = assay: Antifungal activity against Candida parapsilosis cgmcc2.3989 measured after 48 hrs by broth microdilution method; type: functional; conditions: Lodderomyces parapsilosis, cgmcc2.3989, 48 h; how it was run: as §3

For `C[C@@H]1[C@H](O)[C@@H](C)/C=C/C=C/C=C/C=C/C=C/C=C/C=C/[C@H](O[C@@H]2O[C@H](C)[C@@H](O)[C@H](N)[C@@H]2O)C[C@@H]2O[C@](O)(C[C@@H](O)C[C@@H](O)[C@H](O)CC[C@@H](O)C[C@@H](O)CC(=O)O[C@H]1C)C[C@H](O)[C@H]2C(=O)O` [AMPHOTERICIN B], the Activity (Candida albicans [1]) was “Active”, the “MFC<=99.9” value (Candida parapsilosis [2]) was 4 µM (≈ 3.7 µg/mL) and the “MFC<=99.9” value (Candida tropicalis [3]) was 2 µM (≈ 1.85 µg/mL). For the same compound, the MIC95 (Candida tropicalis [4]) was 1 µM (≈ 0.924 µg/mL), the MIC95 (Candida albicans [5]) was 1 µM (≈ 0.924 µg/mL) and the Activity (Candida albicans [6]) was “Active”. The “MFC<=99.9” value (Candida albicans [7]) was 2 µM (≈ 1.85 µg/mL), the Activity (Candida albicans [8]) was “Active” and the Activity (Candida albicans [9]) was “Active”. For the same compound, the Activity (Candida albicans [10]) was “<=80%”, the Activity (Candida albicans [11]) was “Active” and the MIC95 (Candida parapsilosis [12]) was 2 µM (≈ 1.85 µg/mL).
